Tests used:
Plasmodium falciparum = assay: Antiplasmodial activity against chloroquine-resistant Plasmodium falciparum W2; assay type: functional, organism-based
HUVEC = assay: Cytotoxicity against HUVEC cells; assay type: cell-based; conditions: Homo sapiens
[1] = Ratio of IC50 for human HUVEC cells to IC50 for Plasmodium falciparum W2; assay type: functional
Procedure, shortened: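 Ratio of HUVEC (human umbilical vein endothelial cell) cytotoxicity IC50 to in vitro IC50 against the chloroquine-resistant P. falciparum W2 strain.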

| Structure (SMILES) | IC50 (Plasmodium falciparum) | IC50 (HUVEC) | Ratio IC50 [1] |
| --- | --- | --- | --- |
| CCN(CC)CCCNc1c2ccccc2[n+](C)c2c1[nH]c1ccccc12.[Cl-] | 0.032 µM | 0.114 µM | 3.6 |
| CCN(CC)CCCC(C)Nc1c2ccccc2[n+](C)c2c1[nH]c1ccccc12.[Cl-] (stereo not drawn) | 0.127 µM | 0.035 µM | 0.3 |
| C[n+]1c2ccccc2c(NCCCN2CCCCC2)c2[nH]c3ccccc3c21.[Cl-] | 0.036 µM | 1.16 µM | 32.3 |
| CN(C)CC(C)(C)CNc1c2ccccc2[n+](C)c2c1[nH]c1ccccc12.[Cl-] | 0.184 µM | 0.082 µM | 0.5 |
| CN(C)CCNc1c2ccccc2[n+](C)c2c1[nH]c1ccccc12.[Cl-] | 0.05 µM | 0.161 µM | 3.2 |
| CN(C)CCCNc1c2ccccc2[n+](C)c2c1[nH]c1ccccc12.[Cl-] | 0.03 µM | 0.155 µM | 5.2 |
| CC(C)NCCCNc1c2ccccc2[n+](C)c2c1[nH]c1ccccc12.[Cl-] | 0.022 µM | 0.794 µM | 36.1 |
| C[n+]1c2ccccc2c(NC2CCNCC2)c2[nH]c3ccccc3c21.[Cl-] | 0.044 µM | 2.04 µM | 46.4 |
| CC(CN(C)C)Nc1c2ccccc2[n+](C)c2c1[nH]c1ccccc12.[Cl-] (stereo not drawn) | 0.132 µM | 0.617 µM | 4.7 |
| C[n+]1c2ccccc2cc2[n-]c3ccccc3c21.Cl [CRYPTOLEPINE HYDROCHLORIDE] | 0.755 µM | 1.18 µM | 1.6 |
| CCN(CC)CCNc1c2ccccc2[n+](C)c2c1[nH]c1ccccc12.[Cl-] | 0.082 µM | 0.674 µM | 8.2 |

— ChEMBL document CHEMBL1141474, “Cryptolepine analogues containing basic aminoalkyl side-chains at C-11: synthesis, antiplasmodial activity, and cytotoxicity” (Bioorg Med Chem Lett, 2008)
